Laboratory results published in ChEMBL document CHEMBL4316610, “Synthesis and Biological Studies of (+)-Liquiditerpenoic Acid A (Abietopinoic Acid) and Representative Analogues: SAR Studies” (J Nat Prod, 2019).
The source made the active and inactive calls. No cut-off for these calls is given here.

What was measured:
A549 [1] = test: Antiproliferative activity against human A549 cells after 48 hrs by SRB assay; format: functional; conditions: A549, 48 h
HBL-100 [2] = test: Antiproliferative activity against human HBL100 cells after 48 hrs by SRB assay; format: functional; conditions: HBL-100, 48 h
HeLa [3] = test: Antiproliferative activity against human HeLa cells after 48 hrs by SRB assay; format: functional
SW1573 [4] = test: Antiproliferative activity against human SW1573 cells after 48 hrs by SRB assay; format: functional; conditions: SW1573, 48 h
T47D [5] = test: Antiproliferative activity against human T47D cells after 48 hrs by SRB assay; format: functional
WiDr [6] = test: Antiproliferative activity against human WiDr cells after 48 hrs by SRB assay; format: functional
NALM-6 [7] = test: Antiproliferative activity against human NALM6 cells after 72 hrs by CellTiter-Glo luminescent cell viability assay; format: functional, cell-based; conditions: NALM-6, 72 h
[8] = Antiproliferative activity against mouse leukemia cells overexpressing BCR/ABL after 72 hrs by CellTiter-Glo luminescent cell viability assay; format: functional, cell-based
KOPN-8 [9] = test: Antiproliferative activity against human KOPN8 cells after 72 hrs by CellTiter-Glo luminescent cell viability assay; format: functional, cell-based; conditions: KOPN-8, 72 h
SUP-B15 = test: Antiproliferative activity against human SUP-B15 cells after 72 hrs by CellTiter-Glo luminescent cell viability assay; format: functional, cell-based; conditions: SUP-B15, 72 h
UoC-B1 = test: Antiproliferative activity against human UOCB1 cells after 72 hrs by CellTiter-Glo luminescent cell viability assay; format: functional, cell-based; conditions: UoC-B1, 72 h
BJ = test: Antiproliferative activity against human BJ cells after 72 hrs by CellTiter-Glo luminescent cell viability assay; format: ADME, cell-based
NALM-6 [10] = test: Induction of apoptosis in human NALM6 cells at 10 uM after 24 hrs by Annexin V-FITC/propidium iodide staining-based flow cytometric analysis; format: functional, cell-based
Procedure, shortened: (§1)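 Phosphatidylserine exposure read by Annexin V-FITC/propidium iodide flow cytometry; DNA content by PI staining for cell-cycle distribution.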

KOPN-8 [11] = test: Induction of apoptosis in human KOPN8 cells assessed as late apoptotic cells at 20 uM after 32 hrs by Annexin V-FITC/propidium iodide staining-based flow cytometric analysis relative to control; format: functional
NALM-6 [12] = test: Cell cycle arrest in human NALM6 cells assessed as accumulation at G0/G1 phase at 10 uM after 24 hrs by propidium iodide staining-based flow cytometric analysis; format: functional; procedure, shortened: as §1
NALM-6 [13] = test: Cell cycle arrest in human NALM6 cells assessed as accumulation at G2/M phase at 10 uM after 24 hrs by propidium iodide staining-based flow cytometric analysis; format: functional; procedure, shortened: as §1
[14] = biological target: T1, GABA-A receptor; alpha-1/beta-2/gamma-2 (Homo sapiens) (UniProt P14867+P47870+P18507); test: Modulation of recombinant wild type GABAA receptor alpha1beta2gamma2S (unknown origin) expressed in Xenopus laevis oocytes assessed as increase in GABA-evoked chloride current at 10 uM at -70 mV holding potential by two-microelectrode voltage clamp assay relative to control; format: cell-based
Procedure, shortened: (§2)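 Two-microelectrode voltage clamp at -70 mV on Xenopus laevis oocytes expressing α1β2γ2S GABA-A receptors. GABA EC5 (4-5 μM), set individually for each oocyte, applied for 20 s alone, then co-applied with compound at 10 or 100 μM. Potentiation of GABA-evoked current is reported. Dehydroabietic acid served as positive control. Mean ± SEM from at least three oocytes and two oocyte batches.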

[15] = biological target: T1, GABA-A receptor; alpha-1/beta-2/gamma-2 (Homo sapiens); test: Modulation of recombinant wild type GABAA receptor alpha1beta2gamma2S (unknown origin) expressed in Xenopus laevis oocytes assessed as increase in GABA-evoked chloride current at 100 uM at -70 mV holding potential by two-microelectrode voltage clamp assay relative to control; format: cell-based; procedure, shortened: as §2
[16] = Cytotoxicity against mouse J774 cells assessed as reduction in cell viability after 48 hrs by resazurin dye-based fluorometric analysis
Procedure, shortened: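 The CC50 is taken as the concentration giving a 50% reduction in cell viability of treated cultures compared with untreated cells.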

Leishmania amazonensis = test: Antileishmanial activity against Leishmania amazonensis MHOM/Br/79/Mari promastigotes after 48 hrs by resazurin dye-based fluorometric analysis; format: functional, organism-based
Procedure, shortened: (§3)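 The IC50 is taken as the compound concentration giving a 50% reduction in parasites, reported with SD.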

Leishmania guyanensis = test: Antileishmanial activity against Leishmania guyanensis 141/93 promastigotes after 48 hrs by resazurin dye-based fluorometric analysis; format: functional, organism-based; procedure, shortened: as §3
Leishmania donovani = test: Antileishmanial activity against Leishmania donovani MHOM/IN/80/DD8 promastigotes after 48 hrs by resazurin dye-based fluorometric analysis; format: functional, organism-based; procedure, shortened: as §3
Leishmania infantum = test: Antileishmanial activity against Leishmania infantum MCAN/ES/96/BCN150 promastigotes after 48 hrs by resazurin dye-based fluorometric analysis; format: functional, organism-based; procedure, shortened: as §3
[17] = Selectivity index, ratio of CC50 for mouse J774 cells to IC50 for Leishmania amazonensis MHOM/Br/79/Mari promastigotes; format: toxicity; conditions: read-out: Ratio CC50/IC50
[18] = Selectivity index, ratio of CC50 for mouse J774 cells to IC50 for Leishmania guyanensis 141/93 promastigotes; format: toxicity; conditions: read-out: Ratio CC50/IC50
[19] = Selectivity index, ratio of CC50 for mouse J774 cells to IC50 for Leishmania donovani MHOM/IN/80/DD8 promastigotes; format: toxicity; conditions: read-out: Ratio CC50/IC50
[20] = Selectivity index, ratio of CC50 for mouse J774 cells to IC50 for Leishmania infantum MCAN/ES/96/BCN150 promastigotes; format: toxicity; conditions: read-out: Ratio CC50/IC50
A549 [21] = test: Antiproliferative activity against human A549 cells; format: functional
HBL-100 [22] = test: Antiproliferative activity against human HBL100 cells; format: functional
HeLa [23] = test: Antiproliferative activity against human HeLa cells; format: functional
SW1573 [24] = test: Antiproliferative activity against human SW1573 cells; format: functional
T47D [25] = test: Antiproliferative activity against human T47D cells; format: functional
WiDr [26] = test: Antiproliferative activity against human WiDr cells; format: functional
[27] = Leishmania amazonensis, MHOM/Br/79/Mari, 48 h, read-out: IC50
[28] = Leishmania guyanensis, 141/93, 48 h, read-out: IC50
[29] = Leishmania donovani, MHOM/IN/80/DD8, 48 h, read-out: IC50
[30] = Leishmania donovani, MHOM/IN/80/DD8, 48 h, read-out: log(1/IC50) (converted)
[31] = Leishmania infantum, MCAN/ES/96/BCN150, 48 h, read-out: IC50

For COC(=O)[C@]1(C)CCC[C@]2(C)c3cc(OC(C)=O)c(C(C)C)cc3CC[C@@H]12, the GI50 (A549 [1]) was 11 µM, the GI50 (HBL-100 [2]) was 15 µM and the GI50 (HeLa [3]) was 4.4 µM. The GI50 (SW1573 [4]) was 12 µM, the GI50 (T47D [5]) was 14 µM and the GI50 (WiDr [6]) was 16 µM. For the same molecule, the EC50 (NALM-6 [7]) was 8.8 µM, the EC50 [8] was 14.3 µM and the EC50 (KOPN-8 [9]) was 21 µM. The EC50 (SUP-B15) was 20.2 µM, the EC50 (UoC-B1) was > 40 µM and the EC50 (BJ) was “Non-Toxic”. The Activity (NALM-6 [10]) was “inactive”, the Activity (KOPN-8 [11]) was >85% and the Activity (NALM-6 [12]) was “Active”. For the same molecule, the Activity (NALM-6 [13]) was “Active”, the Activity [14] was 5.1% and the Activity [15] was 26.3%. The CC50 at 48 h [16] was 26.5 µM, the IC50 (Leishmania amazonensis; [27]) was 3.2 µM and the IC50 (Leishmania guyanensis; [28]) was 5.5 µM. It also gave an IC50 (Leishmania donovani; [29]) of 8.1 µM, an IC50 (Leishmania donovani; [30]) of 8.12 µM and an IC50 (Leishmania infantum; [31]) of 1.3 µM. The selectivity ratio [17] was 8.2, the selectivity ratio [18] was 4.8 and the selectivity ratio [19] was 3.3. It also gave a selectivity ratio [20] of 20.4.

Work on CC(C)c1cc2c(cc1O)[C@@]1(C)CCC[C@@](C)(C(=O)O)[C@@H]1CC2 yielded an Activity [14] of 8.9%, an Activity [15] of 12.1% and a CC50 at 48 h [16] of 85.8 µM. For the same molecule, the IC50 (Leishmania amazonensis; [27]) was 54.1 µM, the IC50 (Leishmania guyanensis; [28]) was 71.4 µM and the IC50 (Leishmania donovani; [29]) was 58.1 µM. For the same molecule, the IC50 (Leishmania donovani; [30]) was 58.1 µM, the IC50 (Leishmania infantum; [31]) was 43.6 µM and the selectivity ratio [17] was 1.6. The selectivity ratio [18] was 1.2, the selectivity ratio [19] was 1.5 and the selectivity ratio [20] was 2.

For CC(C)c1cc2c(cc1O)[C@@]1(C)CCC[C@@](C)(CO)[C@@H]1CC2=O, the Activity [14] was 4.5%, the Activity [15] was -30.3% and the CC50 at 48 h [16] was 14.4 µM. It also gave an IC50 (Leishmania amazonensis; [27]) of 10.2 µM, an IC50 (Leishmania guyanensis; [28]) of 16.5 µM and an IC50 (Leishmania donovani; [29]) of 19.7 µM. It also gave an IC50 (Leishmania donovani; [30]) of 19.7 µM, an IC50 (Leishmania infantum; [31]) of 9.7 µM and a selectivity ratio [17] of 1.4. It also gave a selectivity ratio [18] of 0.9, a selectivity ratio [19] of 0.7 and a selectivity ratio [20] of 1.5.

For CCCCCCCCCCCCCCCCOP(=O)([O-])OCC[N+](C)(C)C [MILTEFOSINE], the selectivity ratio [17] was 2.9, the selectivity ratio [18] was 7.5 and the selectivity ratio [19] was 909. It also gave a selectivity ratio [20] of 40.1.

Work on COC(=O)[C@]1(C)CCC[C@]2(C)c3ccc(C(C)C)cc3CC[C@@H]12 [METHYL DEHYDROABIETATE] yielded a GI50 (A549 [21]) of 15 µM, a GI50 (HBL-100 [22]) of 19 µM and a GI50 (HeLa [23]) of 15 µM. For the same molecule, the GI50 (SW1573 [24]) was 22 µM, the GI50 (T47D [25]) was 16 µM and the GI50 (WiDr [26]) was 10 µM.

For COc1cc([C@@H]2c3cc4c(cc3[C@@H](O[C@@H]3O[C@@H]5CO[C@@H](C)O[C@H]5[C@H](O)[C@H]3O)[C@H]3COC(=O)[C@H]23)OCO4)cc(OC)c1O [ETOPOSIDE], the GI50 (A549 [1]) was 1.5 µM, the GI50 (HBL-100 [2]) was 1.4 µM and the GI50 (HeLa [3]) was 3.3 µM. It also gave a GI50 (SW1573 [4]) of 15 µM, a GI50 (T47D [5]) of 22 µM and a GI50 (WiDr [6]) of 23 µM.

COC(=O)[C@]1(C)CCC[C@]2(C)c3cc(O)c(C(C)C)cc3CC[C@@H]12 showed a GI50 (A549 [1]) of 9.4 µM, a GI50 (HBL-100 [2]) of 9.7 µM and a GI50 (HeLa [3]) of 5.8 µM. For the same molecule, the GI50 (SW1573 [4]) was 11 µM, the GI50 (T47D [5]) was 19 µM and the GI50 (WiDr [6]) was 23 µM. It also gave an Activity [14] of 23.7%, an Activity [15] of 378% and a CC50 at 48 h [16] of 34.2 µM. The IC50 (Leishmania amazonensis; [27]) was 3.9 µM, the IC50 (Leishmania guyanensis; [28]) was 5.9 µM and the IC50 (Leishmania donovani; [29]) was 9.21 µM. For the same molecule, the IC50 (Leishmania donovani; [30]) was 9.21 µM, the IC50 (Leishmania infantum; [31]) was 5 µM and the selectivity ratio [17] was 8.7. The selectivity ratio [18] was 5.8, the selectivity ratio [19] was 3.7 and the selectivity ratio [20] was 6.8.

Molecule CC(C)c1cc2c(cc1O)[C@@]1(C)CCC[C@@](C)(C(=O)O)[C@@H]1CC2=O has an Activity [14] of -2%, an Activity [15] of -21.1% and a CC50 at 48 h [16] of 219 µM. For the same molecule, the IC50 (Leishmania amazonensis) was “Not Active”, the IC50 (Leishmania guyanensis) was “Not Active” and the IC50 (Leishmania donovani) was “Not Active”. The IC50 (Leishmania infantum) was “Not Active”.

Work on COC(=O)[C@]1(C)CCC[C@]2(C)c3cc(O)c(C(C)C)cc3C(=O)C[C@@H]12 yielded an Activity [14] of 37.4%, an Activity [15] of 242% and a CC50 at 48 h [16] of 154 µM.

Work on CC(C)c1cc2c(cc1O)[C@@]1(C)CCC[C@@](C)(CO)[C@@H]1CC2 [18-HYDROXYFERRUGINOL] yielded an Activity [14] of 29.3%, an Activity [15] of 154% and a CC50 at 48 h [16] of 23.4 µM. It also gave an IC50 (Leishmania amazonensis; [27]) of 7.7 µM, an IC50 (Leishmania guyanensis; [28]) of 12.5 µM and an IC50 (Leishmania donovani; [29]) of 13.9 µM. It also gave an IC50 (Leishmania donovani; [30]) of 13.9 µM, an IC50 (Leishmania infantum; [31]) of 0.7 µM and a selectivity ratio [17] of 3. For the same molecule, the selectivity ratio [18] was 1.9, the selectivity ratio [19] was 1.7 and the selectivity ratio [20] was 33.4.

CN[C@@H]1C[C@H]2O[C@@](C)([C@@H]1OC)n1c3ccccc3c3c4c(c5c6ccccc6n2c5c31)C(=O)NC4 [STAUROSPORINE] showed an EC50 (NALM-6 [7]) of 1.4 µM and an EC50 [8] of 0.35 µM.
